Where “and” joins values, the source holds several entries; their conditions need not be identical. Identical values can stand only once. Screen size: about 96,000 compounds; about 140 (0.15%) were called active.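 How the source made its calls: active means mean replicate inhibition above about 25%, with at least 55% of replicates also reaching it (limit read from the data, passing the limit was not always enough); inconclusive means only one of those two conditions met; inactive means neither condition met.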 Shown is part of a subset that was picked to be rich in actives. Some structures have more than one record in an assay (separate samples or runs), and their calls can disagree.
Biological target: Lysine-specific demethylase 4C (Homo sapiens) (UniProt Q9H3R0)
Assay: inhibitors of GASC-1 (KDM4C) histone demethylase, primary screen, biochemical, single concentration HTS (AID 720574)
Conditions: GST-KDM4C 2-372, H3K9me3 peptide, LANCE TR-FRET; at 12.5 µM; stronger effect = higher value
Summary of the method: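 material = GST-tagged GASC-1 (JMJD2C) catalytic fragment, aa 2-372 | amount = enzyme final amount 10 nM | medium = HEPES buffer, pH 7.5, plus ascorbate | also added = H3K9me3 peptide substrate, Fe(II), 2-oxoglutarate | dosing = single dose | times = 30 min demethylation and 1 h detection at room temperature | detection = LANCE TR-FRET | read-out basis = Fall in 671/618 emission ratio as inhibition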

Chain of Lysine-specific demethylase 4C (Homo sapiens) (Q9H3R0 2-372 limits assumed): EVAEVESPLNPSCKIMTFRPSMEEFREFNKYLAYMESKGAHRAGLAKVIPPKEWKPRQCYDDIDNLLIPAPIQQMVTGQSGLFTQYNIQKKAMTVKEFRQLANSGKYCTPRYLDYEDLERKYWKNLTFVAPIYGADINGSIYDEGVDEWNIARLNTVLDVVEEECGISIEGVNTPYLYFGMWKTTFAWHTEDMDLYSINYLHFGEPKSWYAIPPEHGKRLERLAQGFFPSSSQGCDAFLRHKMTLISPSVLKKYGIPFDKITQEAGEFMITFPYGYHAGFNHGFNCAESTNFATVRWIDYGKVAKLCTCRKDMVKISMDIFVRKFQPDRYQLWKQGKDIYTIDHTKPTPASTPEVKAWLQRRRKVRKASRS

| Structure (SMILES) | inhibition |
| --- | --- |
| C[C@H](CO)N1C[C@H](C)[C@@H](CN(C)Cc2ccc(Oc3ccccc3)cc2)Oc2ccc(NS(=O)(=O)c3ccc(F)cc3)cc2CC1=O | -2.45% (inactive) |
| CCC(=O)Nc1ccc2c(c1)C(=O)N(C)C[C@@H](OC)[C@H](C)CN(Cc1cccnc1)[C@@H](C)CO2 | -0.624% (inactive) |
| C/C=C/c1ccccc1[C@H]1[C@@H](C#N)N(c2nc(CC)cs2)[C@@H]1CO | -0.26% (inactive) |
| CC(C)(C)[S@](=O)N1Cc2cc(C(=O)N[C@@H]3CCN(Cc4ccccc4)C3)nc(-c3cccc(-c4ccncc4)c3)c2[C@@H]1CCO | -0.764% (inactive) |
| CC(C)NC(=O)N1C[C@@H]2[C@H](c3ccccc31)[C@@H](CO)N2Cc1ccc(Cl)cc1 | 1.62% (inactive) |
| COc1ccc(NC(=O)N(C)C[C@@H]2Oc3ccc(NS(=O)(=O)c4ccc(C)cc4)cc3CC(=O)N([C@@H](C)CO)C[C@H]2C)cc1 | 6.92% (inactive) |
| C[C@H](CO)N1C[C@H](C)[C@@H](CN(C)C(=O)C2CC2)Oc2cc(C#CC(C)(C)O)ccc2S1(=O)=O | -1.72% (inactive) |
| CO[C@H]1CN(C)C(=O)c2ccc(NC(=O)Cc3ccccc3)cc2OC[C@@H](C)N(C(C)=O)C[C@H]1C | -0.332% (inactive) |
| O=C(C1CCC1)N1C[C@@H]2N[C@H](C1)C2c1ccc(-c2cncnc2)cc1 (some centres undefined) | 0.917% (inactive) |
| COCC(=O)Nc1ccc2c(c1)[C@H]1C[C@@H](CC(=O)NCc3ccccc3F)O[C@H](CO)[C@H]1O2 | 1.67% (inactive) |
| Cc1ccc(S(=O)(=O)N(C)C[C@@H]2OCCCC[C@@H](C)Oc3ccc(NC(=O)Nc4ccc(C(F)(F)F)cc4)cc3C(=O)N([C@@H](C)CO)C[C@@H]2C)cc1 | 1.16% (inactive) |
| CO[C@@H]1CN(C)C(=O)c2ccc(NC(=O)c3ccccc3F)cc2OC[C@@H](C)N(CC2CCOCC2)C[C@H]1C | 2.15% (inactive) |
| COc1ccccc1S(=O)(=O)N[C@H]1CC[C@@H](CC(=O)NCc2cc(F)cc(F)c2)O[C@H]1CO | -1.06% (inactive) |
| O=C(NCC[C@@H]1CC[C@H](NC(=O)Nc2cc(F)ccc2F)[C@@H](CO)O1)Nc1ccc(Cl)cc1 | 0.858% (inactive) |
| COc1ccc2c3c(n(C)c2c1)[C@@H](CO)N(C(=O)Nc1ccc(F)cc1)CC31CN(C(=O)NC(C)C)C1 | -0.434% (inactive) |
| CC(=O)N1CC2(C1)[C@@H](c1ccccc1)[C@@H](CO)N2C(=O)c1cnccn1 | 0.148% (inactive) |
| CO[C@@H]1CN(C)C(=O)c2cc(NC(=O)Nc3ccccc3F)ccc2OC[C@H](C)NC[C@H]1C | 0.557% (inactive) |
| O=C(C[C@@H]1C=C[C@@H](NC(=O)c2cccnc2)[C@H](CO)O1)NCc1ccncn1 | 1.05% (inactive) |
| CN(C)CC(=O)N[C@@H]1CC[C@@H](CCn2cc(C3CC3)nn2)O[C@H]1CO | -0.3% (inactive) |
| COC(=O)C[C@H]1C[C@H]2c3cc(NC(=O)NC4CCCCC4)ccc3O[C@H]2[C@H](CO)O1 | 9.44% (inactive) |
| CCCN(C)C[C@H]1Oc2ncc(-c3cccnc3)cc2C(=O)N([C@@H](C)CO)C[C@@H]1C | -0.329% (inactive) |
| CCC(=O)N1[C@H](C(=O)OC)[C@@H](CO)[C@@H]2Cn3c(ccc(-c4cccc(F)c4)c3=O)[C@@H]21 | 1.8% (inactive) |

| Structure (SMILES) | inhibition |
| --- | --- |
| CC(C)NC(=O)N[C@@H]1CC[C@@H](CCNS(=O)(=O)Cc2ccccc2)O[C@@H]1CO | -0.501% (inactive) |
| O=C(C1CCCC1)N1CC(=O)N2[C@@H](CO)[C@H](c3ccc(C#CC4CCCC4)cc3)[C@@H]2C1 | 0.0785% (inactive) |
| CCCN1C[C@@H](C)[C@@H](OC)CN(C)C(=O)c2ccc(NC(=O)CC(F)(F)F)cc2OC[C@H]1C | -0.121% (inactive) |
| O=C(C[C@@H]1CC[C@@H]2[C@H](COC[C@H](O)CN2Cc2cccc(-c3ccncc3)c2)O1)N1CCOCC1 | -0.984% (inactive) |
| CCCNC(=O)C[C@@H]1CC[C@H]2[C@H](COc3ccc(NC(=O)CCC)cc3C(=O)N2C)O1 | 1.75% (inactive) |
| COc1cccc(NC(=O)N[C@@H]2CC[C@H](CC(=O)Nc3ccccc3)O[C@@H]2CO)c1 | -0.777% (inactive) |
| CN(C)CC(=O)N1CC2(C1)[C@H](c1ccccc1)[C@@H](CO)N2C(=O)C1CCCCC1 | -0.237% (inactive) |
| Cn1cnc(CCNC(=O)C[C@@H]2CC[C@H]3[C@@H](COC[C@@H](O)CN3C(=O)Nc3ccc(Cl)cc3)O2)c1 | -0.915% (inactive) |
| CO[C@@H](CN(C)S(=O)(=O)c1ccccc1)[C@H](C)CN(Cc1ccccc1Cl)[C@H](C)CO | 1.1% (inactive) |
| C/C=C/c1ccc([C@H]2[C@@H](CO)N(C(C)=O)[C@H]2CN(C)S(C)(=O)=O)cc1 | 1.96% (inactive) |
| COCC(=O)N1[C@H](CO)[C@H](c2ccccc2)C12CN(C(=O)NC1CCCCC1)C2 | 0.705% (inactive) |
| CCC(=O)Nc1ccc2c(c1)C(=O)N(C)C[C@@H](OC)[C@@H](C)CN(C(=O)CN(C)C)[C@@H](C)CO2 | 1.55% (inactive) |
| CN1C[C@H]2[C@@H](c3ccccc31)[C@@H](CO)N2C(=O)Nc1ccccc1 | -2.7% (inactive) |
| O=C(C[C@H]1C=C[C@H](NC(=O)C2CCC2)[C@H](CO)O1)NCCCN1CCOCC1 | 1.01% (inactive) |
| Cc1ccccc1-c1ccc(C2[C@@H]3CN(C(=O)C4CCCCC4)C[C@H]2N3)cc1 (some centres undefined) | 40% (active) and 1.58% (inactive) |
| COCC#Cc1ccc([C@H]2[C@H](CO)N3C(=O)CN(C(=O)Nc4ccccc4F)C[C@@H]23)cc1 | 0.262% (inactive) |
| O=C(C[C@H]1C[C@H]2c3cc(NC(=O)C4CCOCC4)ccc3O[C@H]2[C@@H](CO)O1)NCCN1CCCCC1 | 1.06% (inactive) |
| COc1ccc(-c2cnc3c(c2)C(=O)N([C@H](C)CO)C[C@@H](C)[C@H](CN(C)C(=O)Cc2ccncc2)O3)cc1 | -0.262% (inactive) |
| COCC(=O)N(C)C[C@H]1Oc2cc(C#C[C@@H](C)O)ccc2S(=O)(=O)N([C@H](C)CO)C[C@H]1C | 0.918% (inactive) |
| CO[C@H]1CN(C)C(=O)c2ccc(NC(C)=O)cc2OC[C@@H](C)N(C(=O)CN(C)C)C[C@@H]1C | -0.377% (inactive) |
| CCC(=O)N1CC(=O)N2[C@H](CO)[C@@H](c3ccc(-c4ccc(C(=O)N(C)C)cc4)cc3)[C@@H]2C1 | -0.23% (inactive) |
| COc1ccc(NC(=O)N(C)C[C@H]2OCCCC[C@@H](C)Oc3ccc(NC(=O)NC4CCCCC4)cc3C(=O)N([C@H](C)CO)C[C@H]2C)cc1 | -1.08% (inactive) |

| Structure (SMILES) | inhibition |
| --- | --- |
| O=C(C1CCCCC1)N1C[C@@H]2N[C@H](C1)C2c1ccc(-c2cccc(F)c2)cc1 (some centres undefined) | 4.43% (inactive) and 0.21% (inactive) |
| O=C(C[C@@H]1C[C@H]2c3cc(NC(=O)Nc4ccccc4)ccc3O[C@H]2[C@@H](CO)O1)NC1CCCCC1 | -1.66% (inactive) |
| C[C@H]1CN([C@@H](C)CO)C(=O)c2cccc(NC(=O)CCCCCC(=O)Nc3ccccc3N)c2O[C@@H]1CN(C)C(=O)NC1CCCCC1 | 0.11% (inactive) |
| Cc1cccc(S(=O)(=O)N2C[C@@H]3[C@H](c4ccccc42)[C@H](CO)N3CC2CCOCC2)c1 | -0.667% (inactive) |
| CCCC(=O)Nc1ccc2c(c1)OC[C@H](C)N(C(=O)C1CCCC1)C[C@@H](C)[C@H](OC)CN(C)C2=O | 0.661% (inactive) |
| CN(C)C(=O)C[C@@H]1C[C@@H]2c3cc(NC(=O)NC4CCCCC4)ccc3O[C@@H]2[C@H](CO)O1 | -1.19% (inactive) |
| O=C(Cc1cccnc1)N1CC(=O)N2[C@@H](CO)[C@@H](c3ccc(C#CC4CCCCC4)cc3)[C@@H]2C1 | -0.852% (inactive) |
| CO[C@H]1CN(C)C(=O)c2ccc(NC(=O)C3CCC3)cc2OC[C@H](C)NC[C@@H]1C | -0.842% (inactive) |
| C[C@@H]1CN([C@@H](C)CO)S(=O)(=O)c2ccc(C#Cc3ccc(F)cc3)cc2O[C@@H]1CN(C)CC1CC1 | -2.29% (inactive) |
| Cc1ccccc1S(=O)(=O)N1[C@H](CO)[C@@H](c2ccc(-c3ccccc3)cc2)[C@@H]1C#N | -3.67% (inactive) |
| O=C(Nc1ccccc1F)N[C@@H]1CC[C@@H](CCNC(=O)C2CC2)O[C@H]1CO | -1.05% (inactive) |
| C[C@H]1CCCCO[C@H](CN(C)C(=O)Nc2ccc(F)cc2)[C@@H](C)CN([C@@H](C)CO)C(=O)c2cc(NC(=O)CCC(F)(F)F)ccc2O1 | 1.63% (inactive) |
| O=C(c1ccccn1)N1CC2(C1)[C@@H](c1ccccc1)[C@@H](CO)N2C(=O)C1CCC1 | -1.3% (inactive) |
| COc1ccc(CNC(=O)C[C@H]2CC[C@@H]3[C@H](COc4ccc(NC(=O)C5CC5)cc4C(=O)N3C)O2)cc1 | 0.0505% (inactive) |
| C[C@H](CO)N1C[C@H](C)[C@@H](CN(C)S(=O)(=O)c2ccccc2)OCCCC[C@H](C)Oc2ccc(NC(=O)NC3CCCCC3)cc2C1=O | 0.616% (inactive) |
| CN1C[C@@H]2[C@H](c3ccccc31)[C@@H](CO)N2C(=O)Nc1ccccc1 | -1.64% (inactive) |
| O=C(c1ccncc1)N1CC[C@@H]2[C@H]1c1cc(Br)ccc1N[C@@H]2CO | 1.89% (inactive) |
| O=C(C[C@@H]1CC[C@H]2[C@@H](COC[C@@H](O)CN2S(=O)(=O)c2cccc(F)c2)O1)NCCCN1CCOCC1 | -0.281% (inactive) |
| Cc1cccc(S(=O)(=O)N2C[C@@H](O)COC[C@H]3O[C@H](CC(=O)N4CCN(C)CC4)CC[C@@H]32)c1 | -1% (inactive) |
| CC(=O)N1[C@H](CO)[C@@H](c2ccccc2)[C@@H]1CN(CC(C)C)C(=O)c1ccccn1 | 4.04% (inactive) |

From PubChem BioAssay AID720574 (Broad Institute, 2013)
